One series has as its system Coxsackievirus B3. The series is described as follows: Antiviral activity against Coxsackievirus B3 infected in African green monkey Vero cells assessed as inhibition of virus-induced cytopathic effect. The format is functional, organism-based. To be noted: Enterovirus B. The procedure, abridged: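 Vero cells (2.5 × 10^4/well) were plated for 24 h, infected 2 h with 100 TCID50 Coxsackievirus B3 (Nancy), then given compounds at various concentrations until control CPE reached 4+. Run in triplicate, at least three times. IC50 is the concentration inhibiting 50% of CPE (Reed and Muench). SI = TC50/IC50.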
Background: Protection from cytopathic effect is a common read-out in antiviral testing.

Series [1] can be described thus: Selectivity index, ratio of TC50 for African green monkey Vero cells to IC50 for Coxsackievirus B3-induced cytopathic effect in African green monkey Vero cells. To be noted: read-out: Selectivity Index. The format is toxicity, cell-based. The procedure, abridged:
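Vero cells (2.5 × 10^4 cells/well). TC50: cells incubated overnight, compounds applied in triplicate for 2 days, CPE read, 50% growth inhibition versus controls by Reed and Muench. IC50: cells infected 2 h with 100 TCID50 CVB3 (Nancy), compounds added until control CPE 4+, 50% CPE inhibition by Reed and Muench. SI = TC50/IC50.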

Series [2] can be described thus: Antiinflammatory activity in C57BL6/J mouse BV2 cells assessed as inhibition of LPS-induced nitric oxide production after 24 hrs by Griess assay. The format is functional, cell-based. To be noted: BV-2, 24 h. The gist of the method:
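Mouse (C57BL6/J) macrophages grown 24 h at 37 °C in RPMI1640, then given 1 μg/mL LPS plus test compounds for a further 24 h at 37 °C. Blank, LPS-only and dexamethasone (10−6 M) wells served as controls. Nitrite in supernatant was read with Griess reagent at 570 nm against a sodium nitrite standard.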
In general terms: Griess reagent forms a coloured azo dye with nitrite.

The nature of series [3]: Antiviral activity against Influenza A virus (A/FM/1/47(H1N1)) infected in MDCK cells assessed as inhibition of virus-induced cytopathic effect. It counts as functional, cell-based, Influenza A virus (A/Fort Monmouth/1/1947(H1N1)). The gist of the method:
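MDCK cells (2.5 × 10^4 cells/well) plated 24 h, PBS-washed, infected 2 h with 100 TCID50 influenza A/FM/1/47 (H1N1); compounds at various concentrations added, incubation until control CPE reached 4+. Triplicate, at least three separate runs; IC50 = minimal concentration inhibiting 50% CPE, Reed and Muench method.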

Series [4] concerns Mus musculus. The series is described as follows: Antiinflammatory activity in ICR mouse assessed as inhibition of croton oil-induced ear edema at 1 mg/ml administered 1 hr prior to croton oil challenge measured after 4 hrs relative to control. The format is functional. The gist of the method: (§1)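 Male ICR mice (18−20 g, n = 10 per group) received 0.4 mg croton oil in […] acetone on the left ear. Treatment was applied 1 h before the croton oil, and the animals were killed 4 h after it. Edema was taken as the weight difference between 8 mm punches of the treated and untreated ears, expressed as % reduction versus control mice.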

The nature of series [5]: Cytotoxicity against African green monkey Vero cells assessed as growth inhibition by CPE assay. It counts as cell-based. To be noted: chlorocebus sabaeus, read-out: TC50 (the source's name). The procedure, abridged: (§2)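 Vero or MDCK cells (2.5 × 10^4/well) were seeded and incubated overnight. Medium was then replaced with compounds at various concentrations in triplicate. After a 2-day incubation, cytotoxicity was scored by CPE. TC50 is the concentration inhibiting 50% of cell growth versus controls (Reed and Muench). Values are means of three independent determinations.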

Series [6] concerns Mus musculus. Nature of the series: Antiinflammatory activity in ICR mouse assessed as inhibition of croton oil-induced ear edema at 50 mg/ml administered 1 hr prior to croton oil challenge measured after 4 hrs relative to control. It counts as functional. The gist of the method: as §1
Series [7] can be described thus: Cytotoxicity against MDCK cells assessed as growth inhibition by CPE assay. It counts as cell-based, Canis lupus familiaris. To be noted: dog, read-out: TC50 (the source's name). The gist of the method: as §2
The nature of series [8]: Selectivity index, ratio of TC50 for MDCK cells to IC50 for Influenza A virus (A/FM/1/47(H1N1))-induced cytopathic effect in MDCK cells. The format is toxicity, cell-based. To be noted: dog, read-out: Selectivity Index. The procedure, abridged:
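MDCK cells (2.5 × 10^4 cells/well). TC50: cells incubated overnight, compounds applied in triplicate for 2 days, CPE read, 50% growth inhibition versus controls by Reed and Muench. IC50: PBS-washed cells infected 2 h with 100 TCID50 influenza A/FM/1/47 (H1N1), compounds added until control CPE 4+, 50% CPE inhibition by Reed and Muench. SI = TC50/IC50.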

SMILES strings stand for the structures.

Consider 27 molecules from ChEMBL document CHEMBL3593156, “Bioactive Sesquiterpenes and Lignans from the Fruits of Xanthium sibiricum” (J Nat Prod, 2015).

Regarding `NC(=O)c1ncn([C@@H]2O[C@H](CO)[C@@H](O)[C@H]2O)n1` [RIBAVIRIN], in the series with Coxsackievirus B3, the IC50 was 1200 µM. Moreover, the selectivity ratio in [1] was determined as 6.8.

Take `C[C@@H]1C(=O)O[C@H]2C[C@H](C)C(C(=O)O)=CC[C@@H]21`: the IC50 in [2] was over 10 µM; in the series with Coxsackievirus B3 it was over 35 µM; in [3], over 35 µM.

With `CC(=C/C(=O)O)/C=C/[C@]1(O)[C@@]2(C)CO[C@]1(C)CC(=O)C2`, the results for the IC50 (in series [2]; with Coxsackievirus B3; in series [3]) were over 10 µM, over 35 µM and over 35 µM, respectively.

As for `C[C@@H]1C[C@H]2[C@@H]3CCC4=CC(=O)C=C[C@]4(C)[C@@]3(F)[C@@H](O)C[C@]2(C)[C@@]1(O)C(=O)CO` [DEXAMETHASONE], in series [2], the IC50 came to 0.025 µM. Moreover, the “inhibition (INH)” value with Mus musculus [4] worked out at 70.5%.

For `CCOC(=O)c1ccc(O)c(O)c1`, the figures for the IC50 (in [2]; in the series on Coxsackievirus B3; in series [3]) were over 10 µM, 11.3 µM and over 35 µM, respectively. The CC50 in series [5] is 23.1 µM. Further, the selectivity ratio in series [1] is 2.1.

With `C=C1[C@H]2C[C@H]2[C@]2(C)CC(=O)C3=C(C)C(=O)O[C@@H]3[C@@H]12`, the IC50 is over 10 µM in series [2], over 35 µM in the series on Coxsackievirus B3 and over 35 µM in series [3].

Turning to `COC(=O)CC1=CC[C@H]2[C@H](C[C@@H]1C)OC(=O)[C@H]2C`, the IC50 was over 10 µM in series [2], over 35 µM with Coxsackievirus B3 and over 35 µM in series [3].

For the molecule `C=C1C(=O)O[C@@H]2C=C(CCC(C)=O)[C@@H](C)CC[C@@H]12`, the IC50 in [2] was 8.5 µM; with Coxsackievirus B3 it was 6.4 µM; in series [3] it was 8.6 µM. Also, the “inhibition (INH)” value in the series on Mus musculus [6] is reported as under 20%. Also, the CC50 in [5] stood at 19.2 µM; in series [7], 19.3 µM. The selectivity ratio in [1] was determined as 3; in series [8], 2.2.

With `Cc1cc(CCCOc2c(C)cc(-c3noc(C(F)(F)F)n3)cc2C)on1` [PLECONARIL], in the series with Coxsackievirus B3, the IC50 amounted to 0.0025 µM. In addition, the CC50 in series [5] was 40.5 µM. Further, the selectivity ratio in series [1] is 16200.

As for `CCOC(=O)/C=C/c1ccc(O)c(O)c1` [ETHYL CAFFEATE], the results for the IC50 (in series [2]; with Coxsackievirus B3; in series [3]) were 2.5 µM, over 35 µM and 3.7 µM, respectively. Moreover, the CC50 in [7] was determined as 19.3 µM. In addition, the selectivity ratio in series [8] is 5.2.

Consider `C[C@H]1C[C@@H]2OC(=O)[C@H](C)[C@H]2CC=C1C(=O)O`, for which the IC50 in [2] was over 10 µM; with Coxsackievirus B3, over 35 µM; in series [3] it was over 35 µM.

With `C=C1C(=O)O[C@H]2C[C@H](C)C(C=O)=CC[C@H]12`, the figures for the IC50 (in series [2]; with Coxsackievirus B3; in series [3]) were 3 µM, 19.2 µM and 6.4 µM, respectively. Moreover, in the series with Mus musculus [6], the “inhibition (INH)” value is on record as under 20%. The CC50 in [5] came out at 69.3 µM; in series [7], 48.1 µM. For the same molecule, the values for the selectivity ratio in series [1] and in series [8] were 3.6 and 7.5, respectively.

For the molecule `COc1cc([C@@H]2Oc3c(OC)cc(C(=O)[C@H](O)CO)cc3[C@H]2CO)ccc1O`, the IC50 in [2] is over 10 µM; with Coxsackievirus B3 it was over 35 µM; in series [3], over 35 µM.

As to `CC(=O)/C=C/C1=CC[C@H]2[C@H](C[C@@H]1C)OC(=O)[C@H]2C`, the IC50 was over 10 µM in series [2], over 35 µM with Coxsackievirus B3 and over 35 µM in [3].

For `C[C@H]1C[C@@H]2OC(=O)[C@H](C)[C@H]2C=CC1=O`, the results for the IC50 (in [2]; in the series with Coxsackievirus B3; in series [3]) were over 10 µM, over 35 µM and over 35 µM, respectively.

On to `CC(=C/C(=O)O)/C=C/[C@]1(O)[C@@]2(C)CO[C@]1(C)C[C@@H](O)C2`, for which the figures for the IC50 (in series [2]; with Coxsackievirus B3; in series [3]) were over 10 µM, over 35 µM and over 35 µM, respectively.

Consider `C=C1C(=O)O[C@H]2C[C@H](C)C(CCC(C)=O)=CC[C@H]12`, for which the values for the IC50 (in series [2]; in the series with Coxsackievirus B3; in series [3]) were 5.6 µM, over 35 µM and over 35 µM, respectively. For the same molecule, the “inhibition (INH)” value with Mus musculus [6] came to 46.9%.

For the molecule `C=C1CC=C[C@]2(C)C[C@]3(O)OC(=O)C(C)C3=C[C@@H]12` (stereo not given in full) [HYDROXYLINDESTENOLIDE], the figures for the IC50 (in [2]; in the series with Coxsackievirus B3; in series [3]) were 3.9 µM, over 35 µM and over 35 µM, respectively. Further, in the series on Mus musculus [6], the “inhibition (INH)” value was found to be 37.7%.

With `C[C@H]1C[C@@H]2OC(=O)[C@H](C)[C@H]2CC=C1C=O`, the values for the IC50 (in series [2]; in the series on Coxsackievirus B3; in [3]) were over 10 µM, over 35 µM and over 35 µM, respectively.

For `CC1=C2C[C@H]3[C@@]4(CO4)[C@H](O)C=C[C@]3(C)C[C@@H]2OC1=O`, the values for the IC50 (in series [2]; in the series on Coxsackievirus B3; in series [3]) were over 10 µM, 19.2 µM and 33.3 µM, respectively. Besides, the CC50 was 69.3 µM in [5] and 100 µM in series [7]. The selectivity ratio in series [1] amounted to 3.6; in series [8], 3.

`C=C1[C@@H]2C[C@@H]2[C@@]2(C)C=C3OC(=O)C(C)=C3[C@@H](O)[C@H]12`: the results for the IC50 (in series [2]; with Coxsackievirus B3; in series [3]) were over 10 µM, over 35 µM and over 35 µM, respectively.

With `CC(=O)/C=C/C1=CC[C@H]2[C@H](C[C@@H]1C)OC(=O)[C@@H]2C`, the IC50 in series [2] was 3.7 µM; in the series with Coxsackievirus B3, over 35 µM; in [3] it was over 35 µM. The “inhibition (INH)” value in the series on Mus musculus [6] is under 20%.

Consider `COc1cc([C@H]2Oc3c(OC)cc(C(=O)[C@@H](O)CO)cc3[C@@H]2CO)ccc1O`, for which the IC50 in series [2] was over 10 µM; in the series with Coxsackievirus B3 it was over 35 µM; in series [3], over 35 µM.

As to `CC(=O)CCC1=CC[C@H]2[C@H](C[C@@H]1C)OC(=O)[C@@H]2C`, the IC50 in series [2] is over 10 µM; in the series on Coxsackievirus B3, 6.4 µM; in series [3], over 35 µM. The “inhibition (INH)” value in the series with Mus musculus [6] is under 20%. The CC50 in series [5] amounted to 77.6 µM. The selectivity ratio in series [1] turned out to be 12.1.

As to `COc1cc(C(O)C(CO)Oc2ccc(C(=O)O)cc2OC)ccc1O` (stereo not given), the IC50 in [2] was over 10 µM; with Coxsackievirus B3 it was over 35 µM; in series [3] it was 8.4 µM. The CC50 in series [7] was 100 µM. Further, in series [8], the selectivity ratio is 11.9.

As to `CC(O)CCC1=CC[C@H]2[C@@H](C[C@@H]1C)OC(=O)[C@@H]2C` (stereo not given in full), the IC50 is 5.7 µM in series [2], over 35 µM in the series on Coxsackievirus B3 and over 35 µM in series [3].

With `CCOC(=O)C1=C[C@@H](OC(CC)CC)[C@H](NC(C)=O)[C@@H](N)C1` [OSELTAMIVIR], the CC50 in [7] was 3120 µM. Moreover, the IC50 in [3] was 2.7 µM. Further, the selectivity ratio in series [8] is 1140.

Broadly, the IC50 is the concentration needed to halve the response being measured.
